In data set [1] the test system is Human betaherpesvirus 5. The experiment in a line: Antiviral activity against HCMV Davis infected in human HEL cells assessed inhibition of virus-induced cytopathicity after 7 days postinfection. The conditions noted are these: Human betaherpesvirus 5, Davis, 168 h. It is filed as functional, organism-based. A digest of the protocol: (§1)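 HEL fibroblasts were infected at 100 PFU. After 2 h, residual virus was removed and medium with test compound was added at several concentrations, in duplicate. Cells were incubated 7 days at 37 °C, fixed with ethanol and stained with Giemsa.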

The nature of data set [2]: Therapeutic index, ratio of CC50 for human HEL cells to EC50 for Human cytomegalovirus. The class given is cell-based. The settings on record: read-out: Ratio CC50/EC50. A digest of the protocol: (§2)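 Index calculated as CC50 (HEL cell growth, 3 days, Coulter count) divided by EC50 from the HEL-cell antiviral assays: HCMV cytopathicity at 7 days for line 18, VZV plaque reduction at 5 days for line 19.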

In data set [3] the test system is Human alphaherpesvirus 3. Nature of the data set: Antiviral activity against thymidine kinase expressing Varicella zoster virus Oka infected in human HEL cells assessed reduction in viral plaque formation. The class given is functional, organism-based. The settings on record: Human alphaherpesvirus 3, Oka. An outline of the steps:
(§3)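 Confluent HEL cell monolayers were inoculated with VZV at 20 PFU per well. Residual virus was removed after 2 h, and compound was added at varying concentrations, in duplicate.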

Data set [4] concerns Human betaherpesvirus 5. Nature of the data set: Antiviral activity against HCMV AD169 infected in human HEL cells assessed inhibition of virus-induced cytopathicity after 7 days postinfection. The class given is functional, organism-based. The conditions noted are these: Human betaherpesvirus 5, AD169, HEL, 168 h. An outline of the steps: as §1
Data set [5] is described as follows: Cytotoxicity against human HEL cells assessed as morphological alteration after 3 days. It is filed as cell-based. A digest of the protocol: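 HEL cultures were examined under the microscope. MCC was recorded as the compound concentration causing a microscopically detectable alteration of normal cell morphology.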
Data set [6] deals with Human alphaherpesvirus 3. Nature of the data set: Antiviral activity against thymidine kinase deficient Varicella zoster virus 07/1 infected in human HEL cells assessed reduction in viral plaque formation. The class given is functional, organism-based. The settings on record: Human alphaherpesvirus 3, HEL. An outline of the steps:
as §3

Data set [7] is described as follows: Cytotoxicity against human HEL cells assessed as reduction of growth after 3 days. It is filed as cell-based. An outline of the steps:
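HEL cells were seeded at 5 × 10³ cells/well and grown 24 h before compound was added at different concentrations. After 3 days at 37 °C, cells were counted with a Coulter counter. CC50, the concentration halving growth relative to untreated controls, was read from plots of cell number (% of control) against concentration.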

Data set [8] in a line: Therapeutic index, ratio of CC50 for human HEL cells to EC50 for Varicella zoster virus. The class given is cell-based. The settings on record: read-out: Ratio CC50/EC50. An outline of the steps:
as §2

For data set [9], the system named is Vesicular stomatitis virus. The experiment in a line: Antiviral activity against VSV infected in human HEL cells. It is filed as functional, organism-based.
For data set [10], the system named is Punta Toro virus. Nature of the data set: Antiviral activity against Punta Toro virus infected in african green monkey Vero cells. It is filed as functional, organism-based.
Data set [11] concerns Human respirovirus 3. Nature of the data set: Antiviral activity against Parainfluenza virus 3 infected in african green monkey Vero cells. The class given is functional, organism-based.
For data set [12], the system named is Coxsackievirus B4. Nature of the data set: Antiviral activity against Coxsackievirus B4 infected in african green monkey Vero cells. The class given is functional, organism-based.
Data set [13] deals with Coxsackievirus B4. The experiment in a line: Antiviral activity against Coxsackievirus B4 infected in human HeLa cells. The class given is functional, organism-based.
Data set [14] has as its system Human alphaherpesvirus 2. The experiment in a line: Antiviral activity against HSV2 infected in human HEL cells. The class given is functional, organism-based.
The subject of data set [15] is Sindbis virus. The experiment in a line: Antiviral activity against Sindbis virus infected in african green monkey Vero cells. It is filed as functional, organism-based.
Data set [16] has as its system Human alphaherpesvirus 1. The experiment in a line: Antiviral activity against HSV1 KOS infected in human HEL cells. It is filed as functional, organism-based.
Data set [17] has as its system Mammalian orthoreovirus 3. Nature of the data set: Antiviral activity against Reovirus 3 infected in african green monkey Vero cells. It is filed as functional, organism-based.
Data set [18] has as its system Human alphaherpesvirus 1. Nature of the data set: Antiviral activity against acyclovir-resistant […]-deficient HSV1 infected in human HEL cells. It is filed as functional, organism-based.
For data set [19], the system named is Respiratory syncytial virus. The experiment in a line: Antiviral activity against RSV infected in human HeLa cells. The class given is functional, organism-based.
Data set [20] concerns Human alphaherpesvirus 3. The experiment in a line: Antiviral activity against Varicella zoster virus YS infected in human HEL cells assessed reduction in viral plaque formation. The class given is functional, organism-based. The settings on record: Human alphaherpesvirus 3, YS.
The test system of data set [21] is Vesicular stomatitis virus. The experiment in a line: Antiviral activity against VSV infected in human HeLa cells. It is filed as functional, organism-based.
Data set [22] deals with Vaccinia virus. Nature of the data set: Antiviral activity against Vaccinia virus infected in human HEL cells. The class given is functional, organism-based. The settings on record: Orthopoxvirus vaccinia.
Data set [23] deals with Human alphaherpesvirus 3. The experiment in a line: Antiviral activity against Varicella zoster virus YSR infected in human HEL cells assessed reduction in viral plaque formation. It is filed as functional, organism-based. The conditions noted are these: Human alphaherpesvirus 3, YSR.

Molecules are shown by their SMILES. Activity calls are given as the source filed them. The rule behind the calls is not given here. Where only a bound is given, the exact number is not on record here.

As to `O=S1(=O)C=C(OCc2ccccc2)C(Cc2ccccc2)(Cc2ccccc2)O1`, the EC50 in [1] is greater than 50 µM; in [3] it was greater than 5 µM; in data set [4] it was 50 µM; in [6], 5 µM. For the same molecule, the selectivity ratio in [2] and in data set [8] was no more than 4 throughout. For the same molecule, the MCC at 72 h in [5] turned out to be 200 µM. Further, in [7], the cytotoxic concentration (CC50) at 72 h came out at 200 µM.

For the molecule `CCC1(Cc2ccccc2)OS(=O)(=O)C=C1OCc1ccccc1` (racemic), the result in [9], in data set [10], in data set [11], in data set [12], in data set [13] and in [14] was inactive. Besides, the result in [15], in data set [16], in [17], in data set [18], in [19] and in data set [21] was inactive. In data set [22], the outcome was inactive. Besides, the EC50 in data set [1] is 9.3 µM; in [3], 6.4 µM; in data set [4], 13 µM; in data set [6], 5.6 µM; in data set [20], 3.6 µM. For the same molecule, the selectivity ratio in [2] and in [8] was no less than 5 in each case. Besides, in data set [5], the MCC at 72 h is no less than 50 µM. Besides, the CC50 at 72 h in data set [7] amounted to 200 µM.

In the case of `CCC1(Cc2ccccc2)OS(=O)(=O)C=C1OCc1ccc(F)cc1` (racemic), the EC50 stood at 7 µM in data set [1]; 8.6 µM in [3]; 15 µM in data set [4]; 8.6 µM in data set [6]; 9.3 µM in data set [23]; 10.4 µM in data set [20]. Further, in [5], the MCC at 72 h was no less than 50 µM. Besides, the 50% cytotoxic concentration (CC50) at 72 h in data set [7] is greater than 50 µM.

Source of the values: ChEMBL document CHEMBL1152768, “4-Benzyloxy-gamma-sultone derivatives: discovery of a novel family of non-nucleoside inhibitors of human cytomegalovirus and varicella zoster virus” (J Med Chem, 2009).
